Only some compounds are listed: those with a hit (about 1.4% of all), similar ones and a draw of the others.
HTR5A inv ag: HTR5A inverse agonism, opioid heterodimer counter-screen | P47898 | HTR5A cell line, luminescence | inhibition, % at 9.3 µM | 0.083% of 340,000 active; in the data active means inhibition mostly above about 23%, no sharp cut-off; inactive means mostly below about 18%
Target sequence (P47898 whole entry, looked up): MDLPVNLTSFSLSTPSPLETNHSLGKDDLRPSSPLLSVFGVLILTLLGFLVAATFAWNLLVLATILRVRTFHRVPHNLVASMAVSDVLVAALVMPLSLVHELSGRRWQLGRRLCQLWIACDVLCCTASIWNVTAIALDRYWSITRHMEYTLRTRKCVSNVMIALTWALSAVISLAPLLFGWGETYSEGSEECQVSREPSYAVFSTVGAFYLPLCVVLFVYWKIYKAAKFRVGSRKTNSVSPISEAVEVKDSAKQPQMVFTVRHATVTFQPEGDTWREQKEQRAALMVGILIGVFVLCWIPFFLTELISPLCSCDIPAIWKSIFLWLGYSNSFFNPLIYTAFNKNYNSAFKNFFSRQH
HTR5A ag ctr: activates human HTR5A in OPRM1-OPRD1 agonist counter-screen | P47898 | HTR5A agonist assay, luminescence, cell-based | 0.61% of 340,000 active | activation, % at 9.3 µM; in the data active means activation mostly above about 9.5%, no sharp cut-off; inactive means mostly below about 7.6%
Arrestin-AP2 inh: human beta-arrestin and AP2 interaction inhibition. FITC-arrestin peptide / GST-AP2 beads, flow cytometry; AP2 beta2 appendage carries R879A mutation. inhibition, % at 10 µM. 0.31% of 340,000 active. AID 504490;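 active means inhibition above a set limit, near 3 SD of compounds lacking own fluorescence, cut at about 54% in these data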
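system = GST-tagged AP2 beta2-adaptin appendage (R879A) on 4 µm glutathione beads | reagent = FITC-labelled arrestin peptide probe, 50 nM final | schedule = compound with beads 12 min RT, then probe 1 h RT | signal = HyperCyt-sampled flow cytometry, FL1 channel, ex 488/em 535 nm | read-out = percent response from loss of bead-bound FITC fluorescence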
DAGLB inhibitor: diacylglycerol lipase beta (human) inhibition; 0.059% of 340,000 active; Q8NCG7; HEK293T DAGLB membrane lysate, EnzChek fluorogenic substrate; inhibition, % at 5.17 µM; in the data active means inhibition above about 34%
MOR-DOR inv ag-1: mu-delta opioid heterodimer inverse agonism | P35372+P41143 | cell-based MOR-DOR heterodimer luminescence | inhibition, % at 9.3 µM | 0.21% of 340,000 active | AID 504357; in the data active means inhibition above about 22%, passing the limit was not always enough
MOR-DOR ag: OPRM1-OPRD1 heterodimerization agonism | P35372+P41143 | cells, luminescence | activation, % at 9.3 µM | 0.3% of 340,000 active | AID 504326; in the data active means activation above about 18%
MOR-DOR inv ag-2: opioid heterodimer inverse agonism, HTR5A counter-screen; shares compounds with HTR5A inv ag; U2OS counter-screen cells, complementation luminescence; inhibition, % at 9.3 µM; 190 tested, under 10 active; AID 504912
HTR5A inv confrm: HTR5A (human) inverse agonism, confirmation. shares compounds with HTR5A inv ag. HTR5A-expressing cells, luminescence. inhibition, % at 9.3 µM. 190 tested, under 10 active. AID 504916
Numbers stand for hits; – = inactive; · = no result shown. Unless noted, how the calls were made is not given here.

SMILES	HTR5A inv ag	HTR5A ag ctr	Arrestin-AP2 inh	DAGLB inhibitor	MOR-DOR inv ag-1	MOR-DOR ag	MOR-DOR inv ag-2	HTR5A inv confrm
CC(Sc1ncccn1)C(=O)NC1CCCC1 (stereo unspecified)	37	–	–	–	–	–	–	–
CCC(C)c1ccc(S(=O)(=O)N2CCN(C(=O)CN3C(=O)NC(C)(C4CC4)C3=O)CC2)cc1 (stereo unspecified)	·	·	·	–	·	·	·	·
C/C(=N\NC(=S)NCc1ccccc1)c1ccc2ccccc2c1OC(F)F	54	–	–	–	–	–	–	–
Cc1cc(C(=O)CN2C(=O)C(=O)N(CCC3=CCCCC3)C2=O)c(C)n1C	36.8	–	–	–	–	–	–	–
Cc1ccc(CCNC(=O)C2CCN(S(=O)(=O)c3cccc4nsnc34)CC2)cc1	47	–	–	–	–	–	–	–
Cn1cnc(S(=O)(=O)N2CCN(c3cccc(Cl)c3)CC2)c1	37.8	–	–	–	–	–	–	–
COc1ccc(S(=O)(=O)N2CCOCC2)cc1NC(=O)c1ccc(S(=O)(=O)N(C)c2ccccc2OC)cc1	–	–	–	–	–	–	·	·
Nc1c(Cl)cc(N=Nc2ccccc2)cc1Cl	–	–	–	–	–	–	·	·
COc1ccc(CN2C(=O)c3cccnc3C2=O)cc1S(=O)(=O)N1CC(C)Oc2ccccc21 (stereo unspecified)	–	–	–	–	–	–	·	·
Cc1n[nH]c(=S)n(NC(=O)CC(=O)Nn2c(=S)[nH]nc(C)c2=O)c1=O	65	–	–	–	–	–	–	–
COc1cc(/C=C2/SC(=S)N(c3c(C)n(C)n(-c4ccccc4)c3=O)C2=O)ccc1O	27.6	–	–	–	–	–	–	–
C=CCn1c(SCC(=O)Nc2ccccc2C)nc2sc(C)c(C)c2c1=O	–	–	–	–	–	–	·	·
CSc1ccc(/C=C/c2ccc3cccc(O)c3n2)cc1	24	–	–	–	–	–	–	–
O=C(CN1C(=O)NC2(CCCC2)C1=O)OCC(=O)c1cccc(Cl)c1	–	–	–	–	–	–	·	·
COC(=O)C[C@H]1C[C@H]2c3cc(NS(=O)(=O)c4cccc(OC)c4)ccc3O[C@H]2[C@@H](CO)O1	·	·	·	–	·	·	·	·
CCN(CC)c1ccc2nc3ccccc3[n+](CC)c2c1	34	–	–	–	–	–	–	–
CNc1c(C(=O)O)ccc2c1C(=O)c1ccccc1C2=O	36.2	–	–	–	–	–	–	–
Cc1ccc(-n2c(C)cc(/C=C3\SC(=O)NC3=O)c2C)cc1	–	–	–	–	–	–	·	·
CC(C)(C)OC(=O)NCCc1nnc(SCC(N)=O)o1	49	–	–	–	–	–	–	–
COCCn1c(N)c(N(Cc2ccccc2)C(=O)C(C)Oc2ccc(Br)cc2)c(=O)[nH]c1=O (stereo unspecified)	·	·	·	–	·	·	·	·
COCCNC(=O)CSc1c2c(nc3ccc(Cl)cc13)CCCC2	42.8	–	–	–	–	–	–	–
Clc1cccc(CN2CCC3CC2c2cc(N4CCCCC4)ccc23)c1 (stereo unspecified)	27.8	–	–	–	–	–	–	–
NNc1nc(Nc2ccc([N+](=O)[O-])cc2)nc(N2CCCCCC2)n1	–	–	–	–	–	–	·	·
CCOc1cc(/C=C2/SC(=S)N(CC3CCCO3)C2=O)ccc1O (stereo unspecified)	30.6	–	–	–	–	–	–	–
CCN(CC)c1ccc2nc3ccc(N)cc3[n+](-c3ccccc3)c2c1	36	–	–	–	–	–	–	–
SMILES	HTR5A inv ag	HTR5A ag ctr	Arrestin-AP2 inh	DAGLB inhibitor	MOR-DOR inv ag-1	MOR-DOR ag	MOR-DOR inv ag-2	HTR5A inv confrm
Cc1ccc([C@H]2C[C@@H](n3cc(C4CC4)nn3)[C@H](O)CN2C(=O)C2CCCCC2)cc1	·	·	·	–	·	·	·	·
C[C@H](O)[C@@H]1C(=O)N2CCc3c([nH]c4ccccc34)[C@@H]2C[C@@H]1N(C)Cc1ccc2c(c1)OCO2	·	·	·	–	·	·	·	·
COc1cc(/C=C2/SC(=S)N(Cc3ccccc3)C2=O)ccc1O	30.5	–	–	–	–	–	–	–
CCOc1ccc(NC(=S)N2CCCN(Cc3cccc(Cl)c3)C2)cc1	–	–	–	–	–	–	·	·
O=C(O)c1ccc(C(S(=O)(=O)c2ccccc2)S(=O)(=O)c2ccccc2)cc1	·	·	·	–	·	·	·	·
O=C1/C(=C/c2ccccc2)N=C(N2CCOCC2)N1c1cccc(Cl)c1	33	–	–	–	–	–	–	–
COc1ccc(-n2c(Cc3cccn3C)nnc2SCC(=O)NC2CCCCC2)cc1	32.6	–	–	–	–	–	–	–
Cn1nc(OCCOc2ccccc2)ccc1=O	39.8	–	–	–	–	–	–	–
Cc1cccc(NC(=O)CNC(=O)c2cccs2)n1	31	–	–	–	–	–	–	–
COc1ccc(/C=C/C(=O)NC(=S)NNC(=O)c2c(-c3ccccc3)noc2C)cc1	49.2	–	–	–	–	–	–	–
CCN(CC(=O)Nc1ccccc1C(F)(F)F)C(=O)c1ccc2c(c1)NC(=O)C(C)S2 (stereo unspecified)	·	·	·	–	·	·	·	·
COc1ccc(CNc2ncnc3sccc23)cc1	25	–	–	–	–	–	–	–
NNc1nc(Nc2ccccc2)nc(N2CCCCC2)n1	34.5	–	–	–	–	–	–	–
CCCCn1c(N)c(N(CC(C)C)C(=O)COc2cc(C)ccc2Cl)c(=O)[nH]c1=O	–	–	–	–	–	–	·	·
CSC[C@H]1CN(Cc2cccnc2)C(=O)[C@@H]1CC(=O)Nc1ccc(Br)cc1	·	·	·	–	·	·	·	·
C[C@H]1CN([C@@H](C)CO)C(=O)c2cc(Br)cnc2O[C@H]1CN(C)C(=O)c1ccc2c(c1)OCO2	·	·	·	–	·	·	·	·
CN(C)c1ccc(/C=C/c2ccc3ccccc3[n+]2C)cc1	29.4	–	–	–	–	–	–	–
O=C(NNc1ncc(C(F)(F)F)cc1Cl)c1ccc(Cl)c(Cl)c1	–	–	–	–	–	–	·	·
CC(C)CC1NC(=O)c2cc3ccccc3cc2-n2c1nc1ccc(F)cc1c2=O (stereo unspecified)	·	·	·	–	·	·	·	·
N#Cc1c(NC(=O)C2CC(c3c(F)cccc3Cl)=NO2)sc2c1CCC2 (stereo unspecified)	–	–	–	–	–	–	·	·
COc1ccc(CC(=O)N(C)CC(=O)Nc2c(C)cccc2C)cc1S(=O)(=O)N1CCOCC1	27.7	–	–	–	–	–	80.6	–
O=C1/C(=C\c2ccc(O)c(O)c2)N=C2CCCCCN12	27.2	–	–	–	–	–	–	–

Screening data deposited in PubChem by several laboratories.
